The text below walks through data of ChEMBL document CHEMBL4808198, “Synthesis, bioevaluation and docking studies of new imidamide derivatives as nitric oxide synthase inhibitors” (Bioorg Med Chem, 2021).

Data set [1] deals with T1, Nitric oxide synthase, inducible (Homo sapiens, UniProt P35228). As to the kind of experiment: Inhibition of N-terminal His-tagged human recombinant iNOS expressed in Escherichia coli assessed as reduction in L-[3H]-citrulline level using L-[3H]-arginine as substrate at 1 mM incubated for 30 mins by liquid scintillation method relative to control.
T1 sequence (P35228 whole entry): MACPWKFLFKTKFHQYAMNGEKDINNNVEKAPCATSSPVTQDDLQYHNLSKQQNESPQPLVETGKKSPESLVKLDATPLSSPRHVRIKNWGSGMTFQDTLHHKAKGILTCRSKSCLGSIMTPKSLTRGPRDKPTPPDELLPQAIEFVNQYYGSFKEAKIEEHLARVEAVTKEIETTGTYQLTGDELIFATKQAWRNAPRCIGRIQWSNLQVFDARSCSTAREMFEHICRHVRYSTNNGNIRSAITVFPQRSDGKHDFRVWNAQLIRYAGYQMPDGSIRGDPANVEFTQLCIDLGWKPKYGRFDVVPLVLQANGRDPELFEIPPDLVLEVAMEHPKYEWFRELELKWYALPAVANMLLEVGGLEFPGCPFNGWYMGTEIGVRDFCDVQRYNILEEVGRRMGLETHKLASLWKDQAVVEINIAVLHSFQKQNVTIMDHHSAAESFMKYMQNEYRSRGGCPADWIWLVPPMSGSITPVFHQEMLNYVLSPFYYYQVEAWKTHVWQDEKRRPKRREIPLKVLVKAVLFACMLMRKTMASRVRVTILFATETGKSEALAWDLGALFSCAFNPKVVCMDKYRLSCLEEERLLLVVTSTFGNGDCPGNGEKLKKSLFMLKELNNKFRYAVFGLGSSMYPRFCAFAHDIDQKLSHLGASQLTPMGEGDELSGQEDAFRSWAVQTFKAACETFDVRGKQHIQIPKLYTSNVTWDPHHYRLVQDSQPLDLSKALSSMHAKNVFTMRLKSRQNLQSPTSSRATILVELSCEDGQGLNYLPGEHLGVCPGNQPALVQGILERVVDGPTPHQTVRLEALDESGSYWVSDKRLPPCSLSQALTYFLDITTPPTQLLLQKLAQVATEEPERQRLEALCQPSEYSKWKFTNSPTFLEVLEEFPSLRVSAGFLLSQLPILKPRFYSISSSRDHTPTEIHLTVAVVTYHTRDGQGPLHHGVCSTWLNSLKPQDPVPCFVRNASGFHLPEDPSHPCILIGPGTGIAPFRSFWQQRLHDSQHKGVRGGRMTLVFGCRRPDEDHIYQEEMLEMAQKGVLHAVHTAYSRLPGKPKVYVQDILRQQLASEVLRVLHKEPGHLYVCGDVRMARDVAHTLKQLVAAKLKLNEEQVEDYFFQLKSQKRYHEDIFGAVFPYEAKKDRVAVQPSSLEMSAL
Data set [2] addresses T2, Nitric oxide synthase 1 (Homo sapiens, UniProt P29475). In words: Inhibition of human recombinant nNOS expressed in Escherichia coli assessed as reduction in L-[3H]-citrulline level using L-[3H]-arginine as substrate at 1 mM incubated for 30 mins by liquid scintillation method relative to control.
Data set [3] concerns the target T2, Nitric oxide synthase 1. As to the kind of experiment: Inhibition of human recombinant nNOS expressed in Escherichia coli assessed as reduction in L-[3H]-citrulline level using L-[3H]-arginine as substrate incubated for 30 min by scintillation counting.
Data set [4] addresses T1, Nitric oxide synthase, inducible. As to the kind of experiment: Inhibition of N-terminal His-tagged human recombinant iNOS expressed in Escherichia coli assessed as reduction in L-[3H]-citrulline level using L-[3H]-arginine as substrate incubated for 30 min by scintillation counting.
Data set [5] concerns the target T3, Nitric oxide synthase 3 (Rattus norvegicus, UniProt Q62600).
T3 sequence (Q62600 whole entry): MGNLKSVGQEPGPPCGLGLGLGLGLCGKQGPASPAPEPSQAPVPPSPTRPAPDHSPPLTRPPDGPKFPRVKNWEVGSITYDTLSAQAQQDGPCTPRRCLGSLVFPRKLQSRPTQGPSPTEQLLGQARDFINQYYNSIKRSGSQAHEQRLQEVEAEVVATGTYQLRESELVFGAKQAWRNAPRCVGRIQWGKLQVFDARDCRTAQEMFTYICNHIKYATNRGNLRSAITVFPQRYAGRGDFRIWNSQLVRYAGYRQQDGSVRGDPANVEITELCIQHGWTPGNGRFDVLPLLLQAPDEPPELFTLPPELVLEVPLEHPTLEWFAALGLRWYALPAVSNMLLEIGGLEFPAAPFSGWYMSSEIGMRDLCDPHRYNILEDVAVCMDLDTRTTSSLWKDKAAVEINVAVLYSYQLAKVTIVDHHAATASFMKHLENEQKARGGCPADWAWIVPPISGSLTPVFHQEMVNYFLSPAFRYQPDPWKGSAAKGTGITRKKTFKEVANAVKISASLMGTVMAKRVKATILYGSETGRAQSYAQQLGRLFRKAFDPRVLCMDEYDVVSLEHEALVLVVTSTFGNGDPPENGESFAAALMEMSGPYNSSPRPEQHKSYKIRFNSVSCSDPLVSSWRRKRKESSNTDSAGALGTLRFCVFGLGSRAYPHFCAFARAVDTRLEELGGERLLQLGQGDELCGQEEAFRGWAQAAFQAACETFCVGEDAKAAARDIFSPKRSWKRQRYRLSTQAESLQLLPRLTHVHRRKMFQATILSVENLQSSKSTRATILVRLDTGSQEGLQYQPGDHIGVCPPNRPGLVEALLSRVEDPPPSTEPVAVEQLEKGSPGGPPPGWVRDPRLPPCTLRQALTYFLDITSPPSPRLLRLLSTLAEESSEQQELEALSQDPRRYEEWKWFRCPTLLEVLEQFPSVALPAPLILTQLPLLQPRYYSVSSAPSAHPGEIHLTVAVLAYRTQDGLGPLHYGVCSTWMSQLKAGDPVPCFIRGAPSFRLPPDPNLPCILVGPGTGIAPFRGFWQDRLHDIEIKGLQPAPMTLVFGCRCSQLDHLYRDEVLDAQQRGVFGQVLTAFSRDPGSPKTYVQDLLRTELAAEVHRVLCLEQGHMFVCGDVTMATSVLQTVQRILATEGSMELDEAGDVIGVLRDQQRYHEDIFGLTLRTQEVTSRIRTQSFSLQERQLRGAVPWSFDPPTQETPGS
In words: Inhibition of eNOS in Wistar rat endothelium-intact thoracic aortic rings assessed as inhibition of acetylcholine-evoked relaxation at 20 uM pretreated with compound for 30 mins followed by norepinephrine addition and later incubated with acetylcholine. In kind it is tissue-based, Thoracic aorta. The settings on record: 0.5 h. In short, it runs like this: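 Rat descending thoracic aortic rings with endothelium, in Krebs at 37 °C gassed with 95% O₂/5% CO₂, 2 g resting tension, isometric recording. Incubated 30 min with compound (20 µM), L-NAME (100 µM) or DMSO vehicle (1/10⁶), contracted with 1 µM norepinephrine, then cumulative acetylcholine. Relaxation given as % of norepinephrine contraction. Two-way ANOVA with Dunnett's test.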

For another data set, the system named is HUVEC. As to the kind of experiment: Cytotoxicity against HUVEC assessed as reduction in cell viability at 10 to 100 uM measured after 30 mins by MTT assay. The conditions noted are these: human, 0.5 h, 500 µM, in the assay text read “10 to 500 uM” for “10 to 100 uM”. In kind it is cell-based. In short, it runs like this:
(§1)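 HUVECs seeded at 1x10⁴ cells/well, grown 24 h at 37 °C, switched to serum-free medium for at least 2 h, then exposed to serial dilutions (10 - 500 µM) for 30 min. MTT added for 3 h at 37 °C, formazan dissolved in DMSO, absorbance read at 570 nm minus 630 nm background. Viability given as % of untreated cells. At least three independent runs in triplicate.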
On the technique in general: Tetrazolium dyes change colour on reduction, which living cells bring about.

A short description of data set [6]: Cytotoxicity against HUVEC assessed as reduction in cell viability at 500 uM measured after 30 mins by MTT assay relative to control. In kind it is cell-based. The conditions noted are these: human, HUVEC cells, read-out: INH. In short, it runs like this: as §1
The target in data set [7] is T3, Nitric oxide synthase 3. In words: Inhibition of eNOS in Wistar rat endothelium-intact thoracic aortic rings assessed as inhibition of acetylcholine-evoked relaxation at 100 uM pretreated with compound for 30 mins followed by norepinephrine addition and later incubated with acetylcholine. The data set is classed as tissue-based, Thoracic aorta. The settings on record: 0.5 h. In short, it runs like this:
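Descending thoracic aortic rings with endothelium were held in Krebs solution at 37 °C, gassed with 95% O2/5% CO2, at 2 g resting tension, with isometric force recorded. Rings were incubated 30 min with test agent or DMSO vehicle (1/10⁶), then contracted with 1 µM norepinephrine. At plateau, acetylcholine was added cumulatively. Relaxation is given as % of norepinephrine contraction; n = rings from different rats; two-way ANOVA with Dunnett.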

T2 sequence (P29475 whole entry): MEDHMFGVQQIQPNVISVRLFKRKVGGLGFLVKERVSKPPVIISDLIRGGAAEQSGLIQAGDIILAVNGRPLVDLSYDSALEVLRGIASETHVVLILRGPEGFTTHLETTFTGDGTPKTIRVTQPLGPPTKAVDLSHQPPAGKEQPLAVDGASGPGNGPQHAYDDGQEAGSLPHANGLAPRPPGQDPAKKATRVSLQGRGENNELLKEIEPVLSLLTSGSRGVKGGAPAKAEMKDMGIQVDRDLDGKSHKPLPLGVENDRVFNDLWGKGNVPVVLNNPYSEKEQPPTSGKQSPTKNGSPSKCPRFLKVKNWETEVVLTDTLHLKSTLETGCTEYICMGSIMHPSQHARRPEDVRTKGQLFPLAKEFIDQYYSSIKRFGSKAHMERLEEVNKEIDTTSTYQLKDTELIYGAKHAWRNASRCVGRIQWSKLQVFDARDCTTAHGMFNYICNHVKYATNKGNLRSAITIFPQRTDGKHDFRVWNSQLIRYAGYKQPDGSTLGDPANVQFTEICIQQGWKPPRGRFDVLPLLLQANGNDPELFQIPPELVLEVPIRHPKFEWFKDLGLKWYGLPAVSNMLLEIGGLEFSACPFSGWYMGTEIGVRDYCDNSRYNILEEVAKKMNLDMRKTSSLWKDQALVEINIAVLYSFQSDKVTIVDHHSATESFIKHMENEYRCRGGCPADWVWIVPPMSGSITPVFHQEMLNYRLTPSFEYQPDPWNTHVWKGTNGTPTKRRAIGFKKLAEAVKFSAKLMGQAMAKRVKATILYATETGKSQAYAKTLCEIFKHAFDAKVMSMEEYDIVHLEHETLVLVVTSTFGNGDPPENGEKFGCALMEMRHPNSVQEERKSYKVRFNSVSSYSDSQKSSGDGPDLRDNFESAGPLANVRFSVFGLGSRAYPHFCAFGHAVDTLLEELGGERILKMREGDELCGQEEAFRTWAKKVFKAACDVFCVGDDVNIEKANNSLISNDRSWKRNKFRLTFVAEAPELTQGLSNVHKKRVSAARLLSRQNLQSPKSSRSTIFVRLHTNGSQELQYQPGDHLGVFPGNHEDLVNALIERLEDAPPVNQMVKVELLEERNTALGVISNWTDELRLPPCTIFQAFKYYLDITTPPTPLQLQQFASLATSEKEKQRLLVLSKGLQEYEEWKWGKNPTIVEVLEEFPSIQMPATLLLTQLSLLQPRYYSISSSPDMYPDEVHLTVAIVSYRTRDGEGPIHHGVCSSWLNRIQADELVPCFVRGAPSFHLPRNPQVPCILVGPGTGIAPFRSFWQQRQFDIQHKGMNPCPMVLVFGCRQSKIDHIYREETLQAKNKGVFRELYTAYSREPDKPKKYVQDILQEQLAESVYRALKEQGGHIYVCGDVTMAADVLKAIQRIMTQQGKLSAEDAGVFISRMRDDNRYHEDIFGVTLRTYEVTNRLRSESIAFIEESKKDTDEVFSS

For `N=C(NCCC(=O)c1ccccc1N)c1ccccc1`, the inhibition (in general, the drop in the measured response relative to a control, in per cent) in data set [1] is 35.6%; on Nitric oxide synthase 1 [2], 66.5%.
Consider `CCNC(=O)NCCC(=O)c1cc(Cl)ccc1N`, for which the IC50 (commonly the point on the concentration scale where inhibition reaches its midpoint) on Nitric oxide synthase 1 [3] was greater than 1000 µM; in data set [4], 100 µM.
Turning to `COc1ccc(N)c(C(O)CCNC(=N)c2ccc(C(F)(F)F)cc2)c1` (stereo not given), the inhibition stood at 99.6% in data set [1] and 12.5% on Nitric oxide synthase 1 [2]. Also, on Nitric oxide synthase 3 [5], the “inhibition (INH)” value is reported as “Not Active”. For the same molecule, in the data set with HUVEC, the Activity result is given as “Non-Toxic”. Besides, the cytotoxicity at 0.5 h, 500 µM in data set [6] was 20%. The IC50 was greater than 1000 µM at Nitric oxide synthase 1 [3] and 20 µM in data set [4].
As to `COc1ccc(N)c(C(O)CCNC(=N)c2ccccc2)c1` (stereo not given), the inhibition in data set [1] worked out at 95.9%; on Nitric oxide synthase 1 [2], 7.18%. Besides, the Activity entry in the data set with HUVEC is given as “Non-Toxic”. The cytotoxicity at 0.5 h, 500 µM in data set [6] is 20%. Moreover, the IC50 on Nitric oxide synthase 1 [3] was greater than 1000 µM; in data set [4] it was 22.5 µM.
Take `CC(=N)NCCC(=O)c1cc(Cl)ccc1N`: the inhibition in data set [1] is 99.1%; at Nitric oxide synthase 1 [2], 19.9%. Also, in the data set with HUVEC, the Activity result was “Non-Toxic”. For the same molecule, in data set [6], the cytotoxicity at 0.5 h, 500 µM was determined as 20%. In addition, the IC50 was greater than 1000 µM on Nitric oxide synthase 1 [3] and 25.6 µM in data set [4].
Consider `N=C(NCCC(O)c1ccccc1N)c1ccc(C(F)(F)F)cc1` (stereo not given), for which the inhibition was 60.5% in data set [1] and 36.5% at Nitric oxide synthase 1 [2].
Consider `COc1ccc(N)c(C(O)CCNC(C)=N)c1` (stereo not given), for which the inhibition was found to be 57.4% in data set [1] and 19% at Nitric oxide synthase 1 [2].
The like results for `CC(=N)NCCC(O)c1cc(Cl)ccc1N` (stereo not given) were, in that order, 49.1% and 66.1%.
As for `N=C(NCCC(=O)c1ccccc1N)c1ccc(C(F)(F)F)cc1`, the inhibition in data set [1] was found to be 68.6%; on Nitric oxide synthase 1 [2] it was 56%.
Consider `CC(=N)NCCC(O)c1ccccc1N` (stereo not given), for which the inhibition in data set [1] was 16.2%; at Nitric oxide synthase 1 [2], 28.3%.
Regarding `COc1ccc(N)c(C(=O)CCNC(C)=N)c1`, the figures for the inhibition (in data set [1]; on Nitric oxide synthase 1 [2]) were 97.6% and 89.2%, respectively. In addition, the IC50 worked out at 223 µM on Nitric oxide synthase 1 [3] and 59.7 µM in data set [4].
In the case of `N=C(NCCC(O)c1ccccc1N)c1ccc(Cl)cc1` (stereo not given), the inhibition in data set [1] stood at 73.2%; on Nitric oxide synthase 1 [2], 31.6%.
Turning to `CC(=N)NCCC(=O)c1ccccc1N`, the inhibition in data set [1] is 22.2%; at Nitric oxide synthase 1 [2], 88.8%. In addition, the IC50 on Nitric oxide synthase 1 [3] is 325 µM; in data set [4], greater than 1000 µM.
For the molecule `COc1ccc(N)c(C(O)CCNC(=N)c2ccc(Cl)cc2)c1` (stereo not given), the inhibition was found to be 81% in data set [1] and 58.5% at Nitric oxide synthase 1 [2].
In the case of `COC(=O)[C@@H](N)CCCNC(=N)N[N+](=O)[O-]` [L-NAME], at Nitric oxide synthase 3 [7], the “inhibition (INH)” value is listed as “Active”.
On to `N=C(NCCC(O)c1ccccc1N)c1ccccc1` (stereo not given), for which the inhibition came to 64.1% in data set [1] and 23.2% at Nitric oxide synthase 1 [2].
Regarding `CNC(=S)NCCC(O)c1cc(OC)ccc1N` (stereo not given), the results for the IC50 (at Nitric oxide synthase 1 [3]; in data set [4]) were 130 µM and 180 µM, respectively.
In the case of `N=C(NCCC(=O)c1ccccc1N)c1ccc(Cl)cc1`, the inhibition in data set [1] stood at 33.4%; at Nitric oxide synthase 1 [2] it was 37.4%.
Consider `COc1ccc(N)c(C(=O)CCNC(=N)c2ccccc2)c1`, for which the values for the inhibition (in data set [1]; on Nitric oxide synthase 1 [2]) were 94.7% and 85.9%, respectively. The Activity entry with HUVEC is listed as “Non-Toxic”. In addition, the cytotoxicity at 0.5 h, 500 µM in data set [6] is 20%. For the same molecule, the IC50 at Nitric oxide synthase 1 [3] came out at 194 µM; in data set [4] it was 45.2 µM.
Turning to `COc1ccc(N)c(C(=O)CCNC(=N)c2ccc(Cl)cc2)c1`, the values for the inhibition (in data set [1]; at Nitric oxide synthase 1 [2]) were 75.1% and 86.4%, respectively.
